Reference: ChEMBL document CHEMBL1127860, “Design, synthesis, X-ray analysis, and dopamine receptor-modulating activity of mimics of the "C5" hydrogen-bonded conformation in the peptidomimetic 2-oxo-3(R)-[(2(S)-pyrrolidinylcarbonyl)amino]-1- pyrrolidineacetamide” (J Med Chem, 1994)

Assays:
[1] = target: D(2) dopamine receptor (Bos taurus) (UniProt P20288); test: Binding towards dopamine D2 receptor using [3H]spiroperidol in presence of (Gpp(NH)p)
[2] = target: D(2) dopamine receptor (Bos taurus) (UniProt P20288); test: Binding towards dopamine D2 receptor using [3H]spiroperidol in the absence of (Gpp(NH)p)
[3] = target: D(2) dopamine receptor (Bos taurus) (UniProt P20288); test: Percentage of sites in high affinity form for the agonist in the absence of (Gpp(NH)p; type: functional
[4] = target: D(2) dopamine receptor (Bos taurus) (UniProt P20288); test: Percentage of sites in low affinity form for the agonist in the absence of (Gpp(NH)p); type: functional
[5] = target: D(2) dopamine receptor (Bos taurus) (UniProt P20288); test: Percentage of sites in low affinity form for the agonist in the presence of (Gpp(NH)p); type: functional
[6] = target: D(2) dopamine receptor (Bos taurus) (UniProt P20288); test: Percentage of sites in high affinity form for the agonist in the presence of (Gpp(NH)p); type: functional
[7] = target: D(2) dopamine receptor (Bos taurus) (UniProt P20288); test: Tested for the ability to enhance the binding of the dopamine D2 receptor agonist N-propylnorapomorphine (NPA) in the absence of (Gpp(NH)p)
Method in brief: (§1)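 High-affinity [³H]NPA (0.05 nM) binding to bovine striatal membranes, 1 h at 22 °C, then GF/B filtration. Compound at 1, 10 or 100 nM, either with 100 μM Gpp(NH)p added directly or after a 2 h, 4 °C preincubation with Gpp(NH)p and washing. Expressed as % of maximal specific binding in Gpp(NH)p-free membranes. Mean ± SEM of five experiments.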

[8] = target: D(2) dopamine receptor (Bos taurus) (UniProt P20288); test: Tested for the ability to enhance the binding of the dopamine D2 receptor agonist N-propylnorapomorphine (NPA) in the presence of (Gpp(NH)p); method in brief: as §1
[9] = Ratio of Rh and RL Inhibitor constants in absence of (Gpp(NH)p)
[10] = Ratio of Rh and RL Inhibitor constants in presence of (Gpp(NH)p)
[11] = target: D(2) dopamine receptor (Bos taurus) (UniProt P20288)
[12] = target: D(2) dopamine receptor (Bos taurus) (UniProt P20288); remark: listed apart in the source

D(2) dopamine receptor (Bos taurus), sequence (P20288 whole entry): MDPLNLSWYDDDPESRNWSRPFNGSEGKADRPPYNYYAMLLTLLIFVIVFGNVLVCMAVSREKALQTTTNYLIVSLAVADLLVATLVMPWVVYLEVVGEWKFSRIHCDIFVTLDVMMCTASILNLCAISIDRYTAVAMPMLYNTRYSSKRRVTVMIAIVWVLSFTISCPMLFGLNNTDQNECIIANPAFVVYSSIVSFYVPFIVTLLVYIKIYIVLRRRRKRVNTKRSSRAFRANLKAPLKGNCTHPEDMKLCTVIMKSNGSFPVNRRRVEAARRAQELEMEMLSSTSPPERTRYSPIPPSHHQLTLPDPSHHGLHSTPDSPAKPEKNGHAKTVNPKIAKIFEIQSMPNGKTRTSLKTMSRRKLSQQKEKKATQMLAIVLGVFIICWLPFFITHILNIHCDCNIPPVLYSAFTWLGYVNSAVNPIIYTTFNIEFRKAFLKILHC

Row | SMILES | KH [1] [nM] | KH [2] [nM] | RH [3] [%] | RL [4] [%] | RL [5] [%] | RH [6] [%] | KL [7] [nM] | KL [8] [nM] | Ratio [9] | Ratio [10] | KL [11] [nM] | KL [12] [nM]
1 | CC1(C)N2CCC[C@H]2C(=O)N1[C@@H]1CCN(CC(N)=O)C1=O | 0.07 | 0.03 | 65 | 34 | 64 | 36 | 61 | 77 | 1.91 | 0.56 |  | 
2 | NC(=O)CN1CC[C@@H](N2CC(=O)N3CCC[C@H]3C2=O)C1=O | 0.05 | 0.02 | 65 | 33 | 59 | 42 |  |  | 1.97 | 0.71 | 64 | 56
